Results as given in ChEMBL document CHEMBL4610103, “Oleanane Triterpenoids from the Leaves of Gymnema inodorum and Their Insulin Mimetic Activities” (J Nat Prod, 2020).
Activity calls are given as the source filed them.

How the values were obtained:
Format in all cases: functional, cell-based
3T3-L1 [1] = assay: Induction of glucose uptake in mouse 3T3L1 cells assessed as increase in 2-NBDG uptake at 20 uM after 1 hr by fluorescence method
Procedure, shortened: (§1)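 Differentiated 3T3-L1 adipocytes switched to glucose-free medium containing 100 nM insulin, test compounds (20 μM single dose, or 5, 10 and 20 μM) and 50 μM 2-NBDG. Cells washed twice with PBS and lysed in 1% Triton X-100/0.1 M K3PO4 in PBS. Fluorescence read at ex 450/em 535 nm. Means ± SD of three independent experiments, each in triplicate. DMSO vehicle control; insulin positive control.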

3T3-L1 [2] = assay: Induction of glucose uptake in mouse 3T3L1 cells assessed as increase in 2-NBDG uptake after 1 hr by fluorescence method; procedure, shortened: as §1
3T3-L1 [3] = assay: Induction of glucose uptake in mouse 3T3L1 cells assessed as increase in 2-NBDG uptake at 20 uM after 1 hr by fluorescence microscopy
Procedure, shortened: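 Differentiated 3T3-L1 adipocytes treated with 20 μM compound in the presence of 2-NBDG. Green fluorescence inside cells was imaged by fluorescence microscopy to follow 2-NBDG transport. Signals expressed as means ± SD (n = 3). DMSO negative control; insulin positive control.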

Measured: Activity

CC1(C)CC[C@]2(C)[C@@H](O)C[C@]3(C)C(=CC[C@@H]4[C@@]5(C)CC[C@H](O[C@@H]6O[C@H](C(=O)O)[C@@H](O)[C@H](O)[C@H]6O[C@@H]6O[C@H](CO)[C@@H](O)[C@H](O)[C@H]6O)C(C)(C)[C@@H]5CC[C@]43C)[C@@H]2C1
active: 3T3-L1 [1] | 3T3-L1 [2] Dose-dependent effect | 3T3-L1 [3]

CC1(C)C[C@H](OC(=O)c2ccccc2)[C@]2(CO)[C@@H](O)C[C@]3(C)C(=CC[C@@H]4[C@@]5(C)CC[C@H](O[C@@H]6O[C@H](C(=O)O)[C@@H](O)[C@H](O)[C@H]6O)[C@@](C)(CO)[C@@H]5CC[C@]43C)[C@@H]2C1
active: 3T3-L1 [1] | 3T3-L1 [2] Dose-dependent effect | 3T3-L1 [3]

CNc1ccccc1C(=O)O[C@H]1CC(C)(C)C[C@H]2C3=CC[C@@H]4[C@@]5(C)CC[C@H](O[C@@H]6O[C@H](C(=O)O)[C@@H](O)[C@H](O)[C@H]6O)[C@@](C)(CO)[C@@H]5CC[C@@]4(C)[C@]3(C)C[C@H](O)[C@@]12CO
active: 3T3-L1 [1] | 3T3-L1 [2] Dose-dependent effect | 3T3-L1 [3]
